Experimental data as given in ChEMBL document CHEMBL3351534, “Design, synthesis and antimycobacterial evaluation of 1-(4-(2-substitutedthiazol-4-yl)phenethyl)-4-(3-(4-substitutedpiperazin-1-yl)alkyl)piperazine hybrid analogues” (Eur J Med Chem, 2014).
≈ marks a conversion by molar mass, not a printed value.

Experiments:
[1] = tested on: Mycobacterium tuberculosis; assay: Antimycobacterial activity against Mycobacterium tuberculosis H37Rv after 5 days by MABA method; assay type: functional; conditions: 120 h
Outline: (§1)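 MABA in 96-well plates against M. tuberculosis H37Rv. Compounds serially diluted 1:2 across columns, inoculum added, with medium-only and 3–5% DMSO solvent controls. Incubated 37 °C for 5 days. A 1:1 mix of 10× Alamar Blue and 10% Tween 80 was added and plates were reincubated 24 h at 37 °C. Blue read as no growth, pink as growth. MIC read from colour.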

[2] = Toxicity against mouse RAW264.7 cells assessed as inhibition of cell viability at 50 ug/mL after 72 hrs by MTT assay; assay type: cell-based; conditions: read-out: INH
Outline: (§2)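 RAW 264.7 cells were exposed to compounds for 72 h. Viability was then scored by the cells' conversion of MTT into a formazan product, using a non-radioactive cell proliferation kit. Results were expressed as percentage growth inhibition at a single high concentration and as an approximate IC50.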

[3] = Toxicity against mouse RAW264.7 cells assessed as inhibition of cell viability after 72 hrs by MTT assay; assay type: cell-based; outline: as §2
[4] = Selectivity index, ratio of IC50 for mouse RAW264.7 cells to MIC for Mycobacterium tuberculosis H37Rv; assay type: toxicity; conditions: read-out: Selectivity Index
Outline: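 SI = IC50/MIC. IC50 comes from an MTT assay on RAW 264.7 cells, with viability read as conversion of MTT to formazan after 72 h exposure and % inhibition recorded at 50 µg/mL. MIC comes from the M. tuberculosis H37Rv MABA (5 days at 37 °C, Alamar Blue colour read-out).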

[5] = tested on: Mycobacterium tuberculosis; assay: Antimycobacterial activity against Mycobacterium tuberculosis H37Rv assessed as inhibition of microbial growth at 3.125 ug/mL after 5 days by MABA method; assay type: functional; conditions: 120 h; outline: as §1
[6] = tested on: Mycobacterium tuberculosis; assay: Antimycobacterial activity against Mycobacterium tuberculosis H37Rv assessed as inhibition of microbial growth at 1.56 ug/mL after 5 days by MABA method; assay type: functional; conditions: 120 h; outline: as §1
[7] = tested on: Mycobacterium tuberculosis; assay: Antimycobacterial activity against Mycobacterium tuberculosis H37Rv assessed as inhibition of microbial growth at 6.25 ug/mL after 5 days by MABA method; assay type: functional; conditions: 120 h; outline: as §1

Nc1nc(-c2ccc(CCN3CCN(CCCN4CCN(c5ccccc5)CC4)CC3)cc2)cs1
MIC [1]: 3.12 µg/mL (≈ 6.37 µM)
cytotoxicity at 72 h, 50 ug/mL [2]: 35.6%
IC50 at 72 h [3]: > 50 µg/mL
selectivity ratio [4]: > 15
inhibition at 3.125 µg/mL [5]: 99%

Nc1nc(-c2ccc(CCN3CCN(CCCCN4CCN(c5ccccc5)CC4)CC3)cc2)cs1
MIC [1]: 25 µg/mL (≈ 49.5 µM)

CNc1nc(-c2ccc(CCN3CCN(CCCN4CCN(c5ccccc5)CC4)CC3)cc2)cs1
MIC [1]: 50 µg/mL (≈ 99.1 µM)

CNc1nc(-c2ccc(CCN3CCN(CCCCN4CCN(c5ccccc5)CC4)CC3)cc2)cs1
MIC [1]: 12.5 µg/mL (≈ 24.1 µM)

Cc1nc(-c2ccc(CCN3CCN(CCCN4CCN(c5ccccc5)CC4)CC3)cc2)cs1
MIC [1]: 25 µg/mL (≈ 51 µM)

Nc1nc(-c2ccc(CCN3CCN(CCCN4CCN(C(c5ccccc5)c5ccccc5)CC4)CC3)cc2)cs1
MIC [1]: 3.12 µg/mL (≈ 5.38 µM)
cytotoxicity at 72 h, 50 ug/mL [2]: 38.4%
IC50 at 72 h [3]: > 50 µg/mL
selectivity ratio [4]: > 15
inhibition at 3.125 µg/mL [5]: 99%

Nc1nc(-c2ccc(CCN3CCN(CCCCN4CCN(C(c5ccccc5)c5ccccc5)CC4)CC3)cc2)cs1
MIC [1]: 3.12 µg/mL (≈ 5.25 µM)
cytotoxicity at 72 h, 50 ug/mL [2]: 46.4%
IC50 at 72 h [3]: > 50 µg/mL
selectivity ratio [4]: > 15
inhibition at 3.125 µg/mL [5]: 99%

CNc1nc(-c2ccc(CCN3CCN(CCCN4CCN(C(c5ccccc5)c5ccccc5)CC4)CC3)cc2)cs1
MIC [1]: 1.56 µg/mL (≈ 2.62 µM)
cytotoxicity at 72 h, 50 ug/mL [2]: 31.8%
IC50 at 72 h [3]: > 50 µg/mL
selectivity ratio [4]: > 30
inhibition at 1.56 µg/mL [6]: 99%

CNc1nc(-c2ccc(CCN3CCN(CCCCN4CCN(C(c5ccccc5)c5ccccc5)CC4)CC3)cc2)cs1
MIC [1]: 50 µg/mL (≈ 82.1 µM)

Cc1nc(-c2ccc(CCN3CCN(CCCN4CCN(C(c5ccccc5)c5ccccc5)CC4)CC3)cc2)cs1
MIC [1]: 6.25 µg/mL (≈ 10.8 µM)
cytotoxicity at 72 h, 50 ug/mL [2]: 42.8%
IC50 at 72 h [3]: > 50 µg/mL
selectivity ratio [4]: > 7
inhibition at 6.25 µg/mL [7]: 99%

Nc1nc(-c2ccc(CCN3CCN(CCCN4CCN(c5ccccc5Cl)CC4)CC3)cc2)cs1
MIC [1]: 50 µg/mL (≈ 95.2 µM)

Nc1nc(-c2ccc(CCN3CCN(CCCCN4CCN(c5ccccc5Cl)CC4)CC3)cc2)cs1
MIC [1]: 50 µg/mL (≈ 92.7 µM)

CNc1nc(-c2ccc(CCN3CCN(CCCN4CCN(c5ccccc5Cl)CC4)CC3)cc2)cs1
MIC [1]: 12.5 µg/mL (≈ 23.2 µM)

CNc1nc(-c2ccc(CCN3CCN(CCCCN4CCN(c5ccccc5Cl)CC4)CC3)cc2)cs1
MIC [1]: 3.12 µg/mL (≈ 5.65 µM)
cytotoxicity at 72 h, 50 ug/mL [2]: 40.4%
IC50 at 72 h [3]: > 50 µg/mL
selectivity ratio [4]: > 15
inhibition at 3.125 µg/mL [5]: 99%

Cc1nc(-c2ccc(CCN3CCN(CCCN4CCN(c5ccccc5Cl)CC4)CC3)cc2)cs1
MIC [1]: 50 µg/mL (≈ 95.4 µM)

Nc1nc(-c2ccc(CCN3CCN(CCCN4CCN(c5ccc([N+](=O)[O-])cc5)CC4)CC3)cc2)cs1
MIC [1]: 6.25 µg/mL (≈ 11.7 µM)
cytotoxicity at 72 h, 50 ug/mL [2]: 36.5%
IC50 at 72 h [3]: > 50 µg/mL
selectivity ratio [4]: > 7
inhibition at 6.25 µg/mL [7]: 99%

Nc1nc(-c2ccc(CCN3CCN(CCCCN4CCN(c5ccc([N+](=O)[O-])cc5)CC4)CC3)cc2)cs1
MIC [1]: 12.5 µg/mL (≈ 22.7 µM)

Nc1nc(-c2ccc(CCN3CCN(CCCCCN4CCN(c5ccc([N+](=O)[O-])cc5)CC4)CC3)cc2)cs1
MIC [1]: 6.25 µg/mL (≈ 11.1 µM)
cytotoxicity at 72 h, 50 ug/mL [2]: 44.6%
IC50 at 72 h [3]: > 50 µg/mL
selectivity ratio [4]: > 7
inhibition at 6.25 µg/mL [7]: 99%

CNc1nc(-c2ccc(CCN3CCN(CCCN4CCN(c5ccc([N+](=O)[O-])cc5)CC4)CC3)cc2)cs1
MIC [1]: 12.5 µg/mL (≈ 22.7 µM)

CNc1nc(-c2ccc(CCN3CCN(CCCCN4CCN(c5ccc([N+](=O)[O-])cc5)CC4)CC3)cc2)cs1
MIC [1]: 50 µg/mL (≈ 88.7 µM)

Cc1nc(-c2ccc(CCN3CCN(CCCN4CCN(c5ccc([N+](=O)[O-])cc5)CC4)CC3)cc2)cs1
MIC [1]: 50 µg/mL (≈ 93.5 µM)

Nc1nc(-c2ccc(CCN3CCN(CCCN4CCN(c5ccccn5)CC4)CC3)cc2)cs1
MIC [1]: 3.12 µg/mL (≈ 6.36 µM)
cytotoxicity at 72 h, 50 ug/mL [2]: 38.1%
IC50 at 72 h [3]: > 50 µg/mL
selectivity ratio [4]: > 15
inhibition at 3.125 µg/mL [5]: 99%

Nc1nc(-c2ccc(CCN3CCN(CCCCN4CCN(c5ccccn5)CC4)CC3)cc2)cs1
MIC [1]: 12.5 µg/mL (≈ 24.7 µM)

CNc1nc(-c2ccc(CCN3CCN(CCCN4CCN(c5ccccn5)CC4)CC3)cc2)cs1
MIC [1]: 12.5 µg/mL (≈ 24.7 µM)

CNc1nc(-c2ccc(CCN3CCN(CCCCN4CCN(c5ccccn5)CC4)CC3)cc2)cs1
MIC [1]: 25 µg/mL (≈ 48.1 µM)

Cc1nc(-c2ccc(CCN3CCN(CCCN4CCN(c5ccccn5)CC4)CC3)cc2)cs1
MIC [1]: 50 µg/mL (≈ 102 µM)

NNC(=O)c1ccncc1 [ISONIAZID]
MIC [1]: 0.05 µg/mL (≈ 0.365 µM)

CO[C@H]1/C=C/O[C@@]2(C)Oc3c(C)c(O)c4c(O)c(c(/C=N/N5CCN(C)CC5)c(O)c4c3C2=O)NC(=O)/C(C)=C\C=C\[C@H](C)[C@H](O)[C@@H](C)[C@@H](O)[C@@H](C)[C@H](OC(C)=O)[C@@H]1C [RIFAMPIN]
MIC [1]: 0.1 µg/mL (≈ 0.122 µM)
